The results in this text go back to ChEMBL document CHEMBL1141149, “Novel fluorinated prodrugs for activation by carboxypeptidase G2 showing good in vivo antitumor activity in gene-directed enzyme prodrug therapy” (J Med Chem, 2005).

Data set [1] can be described thus: Cytotoxicity aganist MDA MB361 cell line MDA MB 361 expressing carboxypeptidase G2 done for 1 hr with compound dissolved in DMSO. To be noted: Homo sapiens, MDA-MB-361, 1 h. Type of data set: functional, cell-based. A digest of the protocol: (§1)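 Stably transfected MDA MB 361 lines (β-gal, cytoplasmic CPG2, or surface-tethered stCPG2(Q)3) in DMEM/10% FBS, confluent 6-well monolayers. Prodrug series 1 h, then equal concentration fresh solution added, 20 h more. Cells reseeded 2×10^3/well, grown 5 days; SRB staining, A540. IC50 by four-parameter logistic fit of % control growth.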

Data set [2] can be described thus: Half life period was determined. The note with it: rat. The class given is ADME. A digest of the protocol: (§2)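 Compounds diluted from 10 mM DMSO stocks to 100 μM final in CPG2 assay buffer (100 mM Tris-HCl pH 7.3, 260 μM ZnCl2), no enzyme. Remaining parent measured over time by repeat isocratic reverse-phase HPLC injections (10 mM ammonium acetate pH 5.0/methanol), UV at λmax. Half-life from one-phase exponential decay fit (max 1, min 0).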

Data set [3] is described as follows: Ratio of IC50 of LacZ cell line to CPG2-expressing cell line. The class given is functional, Homo sapiens. The method, boiled down: (§3)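 Selectivity ratio: IC50 in β-gal (LacZ) control MDA MB 361 cells divided by IC50 in CPG2- or stCPG2(Q)3-expressing cells, both from 1 h + 20 h exposure, 5-day regrowth SRB assay.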
Data set [4] in a line: Ratio of IC50 of LacZ cell line to stCPG2(Q)3-expressing cell line. Type of data set: functional, Homo sapiens. The method, boiled down:
as §3

The nature of data set [5]: Cytotoxicity against MDA MB361 cell line MDA MB 361 expressing beta-galactosidase done for 1 h with compound dissolved in DMSO. The class given is functional, cell-based. To be noted: Homo sapiens, MDA-MB-361, 1 h. A digest of the protocol:
as §1

Data set [6] in a line: Cytotoxicity aganist MDA MB361 cell line MDA MB 361 expressing stCPG2(Q)3 done for 1 hr with compound dissolved in DMSO. Type of data set: functional, cell-based. The note with it: Homo sapiens, MDA-MB-361, 1 h. The method, boiled down:
as §1

The nature of data set [7]: Chemical half life period as substrates of CPG2 was determined. Type of data set: ADME. A digest of the protocol: as §2
The target in data set [8] is T1, Carboxypeptidase G2 (Pseudomonas aeruginosa (strain ATCC 15692 / PAO1 / 1C / PRS 101 / LMG12228)) (UniProt Q9I056).
T1 sequence (whole entry): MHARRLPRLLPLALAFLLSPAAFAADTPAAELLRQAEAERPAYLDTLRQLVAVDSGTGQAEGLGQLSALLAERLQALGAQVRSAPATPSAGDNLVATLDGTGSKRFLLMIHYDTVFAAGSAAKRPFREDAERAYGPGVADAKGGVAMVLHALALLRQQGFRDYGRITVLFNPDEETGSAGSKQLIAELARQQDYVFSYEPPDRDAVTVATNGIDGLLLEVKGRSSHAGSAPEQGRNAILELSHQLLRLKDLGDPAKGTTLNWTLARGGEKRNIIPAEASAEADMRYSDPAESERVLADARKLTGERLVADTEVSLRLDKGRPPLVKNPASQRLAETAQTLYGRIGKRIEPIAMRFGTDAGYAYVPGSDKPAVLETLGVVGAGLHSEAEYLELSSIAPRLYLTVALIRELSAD
Kind of data set: Kcat against carboxypeptidase G2 in inhibitory kinetic assay. The method, boiled down: (§4)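 Prodrug 0.2–50 μM (25 concentrations) in CPG2 assay buffer (100 mM Tris-HCl pH 7.3, 260 μM ZnCl2) at 37 °C, ±50 mU CPG2. Absorbance change at wavelength of maximal prodrug/drug difference followed 1 min, non-enzymic change subtracted, converted to substrate loss. Km and kcat from Michaelis–Menten nonlinear fit.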

Compound in data set [9]: CS(=O)(=O)OCCN(CCCl)c1ccc(C(=O)N[C@@H](CCC(=O)O)C(=O)O)cc1
Kind of data set: (§5) Km against carboxypeptidase G2 in inhibitory kinetic assay. To be noted: Pseudomonas. A digest of the protocol:
as §4

Compound in data set [10]: O=C(O)CC[C@H](NC(=O)c1cc(F)c(N(CCBr)CCBr)c(F)c1)C(=O)O
The description is as §5. The note with it: Pseudomonas. A digest of the protocol:
as §4

Compound in data set [11]: O=C(O)CC[C@H](NC(=O)c1cc(F)c(N(CCBr)CCBr)c(F)c1F)C(=O)O
The description is as §5. The note with it: Pseudomonas. The method, boiled down: as §4

Compound in data set [12]: O=C(O)CC[C@H](NC(=O)c1cc(F)c(N(CCCl)CCCl)c(F)c1)C(=O)O
The description is as §5. The note with it: Pseudomonas. A digest of the protocol:
as §4

Compound in data set [13]: O=C(O)CC[C@H](NC(=O)c1cc(F)c(N(CCCl)CCCl)c(F)c1F)C(=O)O
The description is as §5. The note with it: Pseudomonas. The method, boiled down: as §4

Compound in data set [14]: O=C(O)CC[C@H](NC(=O)c1cc(F)c(N(CCI)CCI)c(F)c1)C(=O)O
The description is as §5. The note with it: Pseudomonas. The method, boiled down: as §4

Compound in data set [15]: O=C(O)CC[C@H](NC(=O)c1cc(F)c(N(CCI)CCI)c(F)c1F)C(=O)O
The description is as §5. The note with it: Pseudomonas. The method, boiled down: as §4

For the molecule `O=C(O)CC[C@H](NC(=O)c1cc(F)c(N(CCI)CCI)c(F)c1F)C(=O)O`, the IC50 in [1] was 671 µM; in [5] it was greater than 4000 µM; in [6], 173 µM. The half-life is 6 h in [2] and 0.622 h in data set [7]. Moreover, the results for the Differential in [3] and in [4] were greater than 6 and greater than 23, respectively. Moreover, the K cat in data set [8] was 220 1/S.
On to `O=C(O)CC[C@H](NC(=O)c1c(F)c(F)c(N(CCI)CCI)c(F)c1F)C(=O)O`, for which the half-inhibitory concentration (IC50) in data set [1], in data set [5] and in [6] was greater than 4000 µM throughout. Further, in data set [7], the half-life is 2 h. Also, the K cat in [8] is 0 1/S.
In the case of `O=C(O)CC[C@H](NC(=O)c1cc(F)c(N(CCCl)CCCl)c(F)c1F)C(=O)O`, the results for the half-inhibitory concentration (IC50) in data set [1], in data set [5] and in data set [6] were 73 µM, greater than 4000 µM and 46 µM, respectively. The results for the half-life in data set [2] and in data set [7] were 6 h and 21.7 h, respectively. For the same molecule, the Differential in [3] is listed as greater than 55; in data set [4], greater than 87. Further, in data set [8], the K cat is 1150 1/S.
As for `O=C(O)CC[C@H](NC(=O)c1c(F)c(F)c(N(CCCl)CCCl)c(F)c1F)C(=O)O`, the IC50 in [1], in [5] and in data set [6] was greater than 4000 µM in each case. Moreover, the half-life in [7] was 82.3 h. In addition, the K cat in data set [8] is 0 1/S.
In [7], `CS(=O)(=O)OCCN(CCCl)c1ccc(C(=O)O)cc1` yielded a half-life of 0.5 h.
Turning to `O=C(O)CC[C@H](NC(=O)c1cc(F)c(N(CCI)CCI)c(F)c1)C(=O)O`, the values for the IC50 in [1], in [5] and in data set [6] were 39 µM, 3300 µM and 26 µM, respectively. Also, the half-life in [2] is less than 0.0833 h; in data set [7], 0.15 h. For the same molecule, the Differential in data set [3] was determined as 86; in data set [4], 127. Also, the K cat in data set [8] is 1150 1/S.
As to `O=C(O)CC[C@H](NC(=O)c1cc(F)c(N(CCBr)CCBr)c(F)c1F)C(=O)O`, the IC50 in data set [1] was 82 µM; in data set [5] it was greater than 4000 µM; in [6], 50 µM. Also, the half-life is 0.15 h in [2] and 0.382 h in data set [7]. In addition, the values for the Differential in data set [3] and in [4] were greater than 49 and greater than 80, respectively. The K cat in data set [8] is 825 1/S.
With `CS(=O)(=O)OCCN(CCCl)c1ccc(C(=O)N[C@@H](CCC(=O)O)C(=O)O)cc1`, the IC50 came out at 1880 µM in data set [1], 3130 µM in [5] and 165 µM in [6]. Besides, the Differential in data set [4] is reported as 19. For the same molecule, the K cat in data set [8] is 583 1/S.
In the case of `O=C(O)CC[C@H](NC(=O)c1cc(F)c(N(CCCl)CCCl)c(F)c1)C(=O)O`, the IC50 is 42 µM in data set [1], greater than 4000 µM in data set [5] and 26 µM in data set [6]. Moreover, the half-life in data set [2] amounted to 1.5 h; in [7], 4.9 h. Further, the Differential in data set [3] is reported as greater than 95; in data set [4], greater than 150. For the same molecule, the K cat in [8] is 732 1/S.
On to `O=C(O)CC[C@H](NC(=O)c1cc(F)c(N(CCBr)CCBr)c(F)c1)C(=O)O`, for which the IC50 was 53 µM in data set [1], greater than 4000 µM in [5] and 14 µM in data set [6]. Besides, the figures for the half-life in data set [2] and in [7] were less than 0.0833 h and 0.0917 h, respectively. Besides, the Differential is reported as greater than 75 in data set [3] and greater than 280 in data set [4]. Also, the K cat in data set [8] is 827 1/S.

B1: Carboxypeptidase G2 (Pseudomonas aeruginosa (strain ATCC 15692 / PAO1 / 1C / PRS 101 / LMG12228)), Q9I056 (protein)
chain: MHARRLPRLLPLALAFLLSPAAFAADTPAAELLRQAEAERPAYLDTLRQLVAVDSGTGQAEGLGQLSALLAERLQALGAQVRSAPATPSAGDNLVATLDGTGSKRFLLMIHYDTVFAAGSAAKRPFREDAERAYGPGVADAKGGVAMVLHALALLRQQGFRDYGRITVLFNPDEETGSAGSKQLIAELARQQDYVFSYEPPDRDAVTVATNGIDGLLLEVKGRSSHAGSAPEQGRNAILELSHQLLRLKDLGDPAKGTTLNWTLARGGEKRNIIPAEASAEADMRYSDPAESERVLADARKLTGERLVADTEVSLRLDKGRPPLVKNPASQRLAETAQTLYGRIGKRIEPIAMRFGTDAGYAYVPGSDKPAVLETLGVVGAGLHSEAEYLELSSIAPRLYLTVALIRELSAD
Take B1: the Michaelis-Menten constant (Km) came out at 3.4 µM in data set [9]; 1.18 µM in data set [10]; 1.1 µM in data set [11]; 1.71 µM in [12]; 2.6 µM in data set [13]; 1.74 µM in data set [14]. The Km in [15] amounted to 2.8 µM.

One may read the IC50 as the concentration that inhibits the measured activity by half. The term half-life denotes the time needed for the level to fall by half in the phase considered. The term Km denotes the concentration of substrate that gives half-maximal velocity.
